Reference: ChEMBL document CHEMBL4316592, “Synthesis of new derivatives of boehmeriasin A and their biological evaluation in liver cancer” (Eur J Med Chem, 2019)
Activity calls are given as the source filed them. No cut-off for these calls is given here.

Assays:
Mahlavu [1] = assay: Induction of apoptosis in human Mahlavu cells assessed as viable cells at 1 uM after 48 hrs by Annexin V-FITC/propidium iodide staining-based flow cytometric analysis (reference value: 98.48%); format: functional; details: read-out: Activity
Mahlavu [2] = assay: Cell cycle arrest in human Mahlavu cells assessed as accumulation of cells at G2/M phase at 1 uM after 24 hrs by propidium iodide staining-based flow cytometric analysis (reference value: 24.7%); format: functional
Huh-7 [3] = assay: Cell cycle arrest in human HuH7 cells assessed as accumulation of cells at subG1 phase at 1 uM after 48 hrs by propidium iodide staining-based flow cytometric analysis (reference value: 3.2%); format: functional
Mahlavu [4] = assay: Cytotoxicity against human Mahlavu cells after 72 hrs by RTCA analysis; format: functional, cell-based
How it was run: (§1)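 xCELLigence impedance real-time growth assay. Huh7 (2000) or Mahlavu (1000) cells plated, treated after 24 h at log phase with a 2-fold dilution series (4 steps) from a top concentration of 1. Cell index recorded every 10 min for 24 h, then every 30 min. Growth inhibition normalized to DMSO; IC50 taken at 24, 48, 72 h.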

Hep 3B2 = assay: Cytotoxicity against human Hep3B cells after 72 hrs by SRB assay; format: functional, cell-based; details: Homo sapiens, Hep3B, 72 h; read-out: IC50
How it was run: (§2)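 SRB assay. Cells plated per well (HCT116 3000; Huh7, Hep3B, HepG2, MCF-7 2000; Mahlavu, FOCUS, SNU475 1000) and grown 24 h. Compounds came from 20 mM DMSO stocks and were tested in triplicate, 40 to 2,5 (or 2,5 to 0,03) per printed range, for 72 h. Cells fixed in 10% TCA, stained with 0.4% SRB, dye dissolved in 10 mM Tris, A515 read. IC50 derived after DMSO normalization.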

Huh-7 [5] = assay: Induction of apoptosis in human HuH7 cells assessed as early apoptotic cells at 1 uM after 48 hrs by Annexin V-FITC/propidium iodide staining-based flow cytometric analysis (reference value: 0.02%); format: functional
Huh-7 [6] = assay: Induction of apoptosis in human HuH7 cells assessed as early apoptotic cells at 1 uM after 24 hrs by Annexin V-FITC/propidium iodide staining-based flow cytometric analysis (reference value: 0.17%); format: functional
Mahlavu [7] = assay: Cell cycle arrest in human Mahlavu cells assessed as accumulation of cells at subG1 phase at 1 uM after 48 hrs by propidium iodide staining-based flow cytometric analysis (reference value: 22.6%); format: functional
Mahlavu [8] = assay: Cell cycle arrest in human Mahlavu cells assessed as accumulation of cells at S phase at 1 uM after 48 hrs by propidium iodide staining-based flow cytometric analysis (reference value: 11.6%); format: functional
Mahlavu [9] = assay: Induction of apoptosis in human Mahlavu cells assessed as early apoptotic cells at 1 uM after 48 hrs by Annexin V-FITC/propidium iodide staining-based flow cytometric analysis (reference value: 0%); format: functional
Huh-7 [10] = assay: Induction of apoptosis in human HuH7 cells assessed as viable cells at 1 uM after 72 hrs by Annexin V-FITC/propidium iodide staining-based flow cytometric analysis (reference value: 97.20%); format: functional; details: Huh-7, 72 h, read-out: Activity
Mahlavu [11] = assay: Induction of apoptosis in human Mahlavu cells assessed as increase in cytochrome C levels at 1 uM by Hoechst staining-based assay; format: functional, cell-based
MCF7 = assay: Cytotoxicity against human MCF7 cells after 72 hrs by SRB assay; format: functional, cell-based; details: Homo sapiens, MCF7, 72 h; read-out: IC50; how it was run: as §2
Huh-7 [12] = assay: Down-regulation of cyclin E protein expression in human HuH7 cells at 1 uM after 24 to 72 hrs by Western blot analysis; format: functional, cell-based
Huh-7 [13] = assay: Induction of apoptosis in human HuH7 cells assessed as late apoptotic cells at 1 uM after 48 hrs by Annexin V-FITC/propidium iodide staining-based flow cytometric analysis (reference value: 2.53%); format: functional
Huh-7 [14] = assay: Cell cycle arrest in human HuH7 cells assessed as accumulation of cells at S phase at 1 uM after 72 hrs by propidium iodide staining-based flow cytometric analysis (reference value: 15.5%); format: functional
Mahlavu [15] = assay: Cell cycle arrest in human Mahlavu cells assessed as accumulation of cells at S phase at 1 uM after 24 hrs by propidium iodide staining-based flow cytometric analysis (reference value: 23.2%); format: functional
Huh-7 [16] = assay: Induction of apoptosis in human HuH7 cells assessed as increase in cleaved PARP levels at 1 uM after 72 hrs by Western blot analysis; format: functional, cell-based
Mahlavu [17] = assay: Cytotoxicity against human Mahlavu cells after 48 hrs by RTCA analysis; format: functional, cell-based; how it was run: as §1
Homo sapiens = organism: Homo sapiens; assay: Induction of SAPK/JNK phosphorylation at Thr183/Tye185 residues in human HuH7 cells at 1 uM after 24 to 72 hrs by Western blot analysis; format: cell-based
Mahlavu [18] = assay: Induction of apoptosis in human Mahlavu cells assessed as necrotic cells at 1 uM after 24 hrs by Annexin V-FITC/propidium iodide staining-based flow cytometric analysis (reference value: 0.13%); format: functional
Huh-7 [19] = assay: Induction of apoptosis in human HuH7 cells assessed as viable cells at 1 uM after 48 hrs by Annexin V-FITC/propidium iodide staining-based flow cytometric analysis (reference value: 97.42%); format: functional; details: Huh-7, 48 h, read-out: Activity
Huh-7 [20] = assay: Cell cycle arrest in human HuH7 cells assessed as accumulation of cells at G2/M phase at 1 uM after 48 hrs by propidium iodide staining-based flow cytometric analysis (reference value: 33.5%); format: functional
Huh-7 [21] = assay: Cell cycle arrest in human HuH7 cells assessed as accumulation of cells at subG1 phase at 1 uM after 72 hrs by propidium iodide staining-based flow cytometric analysis (reference value: 4.7%); format: functional
Huh-7 [22] = assay: Induction of apoptosis in human HuH7 cells assessed as necrotic cells at 1 uM after 24 hrs by Annexin V-FITC/propidium iodide staining-based flow cytometric analysis (reference value: 0.03%); format: functional
Mahlavu [23] = assay: Induction of apoptosis in human Mahlavu cells assessed as early apoptotic cells at 1 uM after 72 hrs by Annexin V-FITC/propidium iodide staining-based flow cytometric analysis (reference value: 0.24%); format: functional
HepG2 = assay: Cytotoxicity against human HepG2 cells after 72 hrs by SRB assay; format: functional, cell-based; details: Homo sapiens, HepG2, 72 h; read-out: IC50; how it was run: as §2
Mahlavu [24] = assay: Cell cycle arrest in human Mahlavu cells assessed as accumulation of cells at G1 phase at 1 uM after 72 hrs by propidium iodide staining-based flow cytometric analysis (reference value: 44.6%); format: functional
[25] = target: RAC-alpha serine/threonine-protein kinase (Homo sapiens) (UniProt P31749); assay: Inhibition of Akt phosphorylation in human HuH7 cells at 1 uM after 72 hrs by Western blot analysis; format: cell-based
Chain of RAC-alpha serine/threonine-protein kinase (Homo sapiens) (P31749 whole entry): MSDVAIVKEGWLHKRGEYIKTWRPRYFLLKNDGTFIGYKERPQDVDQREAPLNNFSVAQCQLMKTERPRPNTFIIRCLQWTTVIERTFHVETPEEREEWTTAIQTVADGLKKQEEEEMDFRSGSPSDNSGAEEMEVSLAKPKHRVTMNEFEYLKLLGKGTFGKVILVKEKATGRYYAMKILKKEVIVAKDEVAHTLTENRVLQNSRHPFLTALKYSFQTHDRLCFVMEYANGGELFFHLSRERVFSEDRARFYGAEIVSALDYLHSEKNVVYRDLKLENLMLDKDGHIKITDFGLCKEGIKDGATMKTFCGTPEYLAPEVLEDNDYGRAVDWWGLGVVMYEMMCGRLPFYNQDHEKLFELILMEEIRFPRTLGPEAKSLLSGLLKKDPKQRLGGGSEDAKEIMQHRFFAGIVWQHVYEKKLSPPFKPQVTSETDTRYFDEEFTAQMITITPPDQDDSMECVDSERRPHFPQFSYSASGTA

[26] = target: RAC-alpha serine/threonine-protein kinase (Homo sapiens) (UniProt P31749); assay: Inhibition of Akt phosphorylation in human Mahlavu cells at 1 uM after 72 hrs by Western blot analysis; format: cell-based
[27] = target: RAC-alpha serine/threonine-protein kinase (Homo sapiens) (UniProt P31749); assay: Inhibition of AKT phosphorylation in human Mahlavu cells at 1 uM after 24 to 72 hrs by Western blot analysis; format: cell-based

Row | Structure (SMILES) | viability at 1 µM (Mahlavu [1]) [%] | Activity (Mahlavu [2]) [%] | Activity (Huh-7 [3]) [%] | IC50 (Mahlavu [4]) [nM] | IC50 (Hep 3B2) [nM] | Activity (Huh-7 [5]) [%] | Activity (Huh-7 [6]) [%] | Activity (Mahlavu [7]) [%] | Activity (Mahlavu [8]) [%] | Activity (Mahlavu [9]) [%] | viability at 1 µM (Huh-7 [10]) [%] | Activity (Mahlavu [11]) | IC50 (MCF7) [nM] | Activity (Huh-7 [12]) | Activity (Huh-7 [13]) [%] | Activity (Huh-7 [14]) [%] | Activity (Mahlavu [15]) [%] | Activity (Huh-7 [16]) | IC50 (Mahlavu [17]) [nM] | Activity (Homo sapiens) | also measured
1 | COc1ccc2c3c(c4cc(OC)c(OC)cc4c2c1)CN1CCCC[C@@H]1C3 | 91.8 | 23.7 | 7.5 | 600 | 16 | 0.18 | 0.07 | 28.3 | 10.5 | 0 | 83.4 | Active | 5 | Active | 5.96 | 8.7 | 17.5 | Active | 400 | Active | Activity (Mahlavu [18]): 0.57%; viability at 1 µM (Huh-7 [19]): 93.8%; Activity (Huh-7 [20]): 24.4%; Activity (Huh-7 [21]): 57.5%; Activity (Huh-7 [22]): 0%; Activity (Mahlavu [23]): 0.13%; IC50 (HepG2): 60 nM; Activity (Mahlavu [24]): 14.1%
2 | COc1ccc2c3c(c4cc(OC)c(OC)cc4c2c1)CN1CCCCC1C3O (racemic) | 99 | 32.4 | 25.4 | 10 | 17 | 0.07 | 0 | 20.4 | 9.5 | 0 | 81.7 | Active | 1 | Active | 5.52 | 7.7 | 14.3 | Active | 4 | Active | inhibition [25]: Active; inhibition [26]: Active; inhibition [27]: Active; Activity (Mahlavu [18]): 0.13%; viability at 1 µM (Huh-7 [19]): 94.2%; Activity (Huh-7 [20]): 18.1%; Activity (Huh-7 [21]): 62.9%; Activity (Huh-7 [22]): 0%; Activity (Mahlavu [23]): 0%; IC50 (HepG2): 2700 nM; Activity (Mahlavu [24]): 9.5%
